Measured values as given in ChEMBL document CHEMBL5674869, “The Histone Methyltransferase Inhibitor A-366 Uncovers a Role for G9a/GLP in the Epigenetics of Leukemia” (PLoS One, 2015).
Activity calls are given as the source filed them. The calls are words filed in the database; no cut-off is given here.

Legend:
[1] = target: T1, Histone-lysine N-methyltransferase EHMT2 (Homo sapiens) (UniProt Q96KQ7); test: Inhibition of G9a in human PC-3 cells assessed as decrease in total H3 levels at 10 uM by In cell Western assay; assay type: cell-based
T1 sequence (whole entry): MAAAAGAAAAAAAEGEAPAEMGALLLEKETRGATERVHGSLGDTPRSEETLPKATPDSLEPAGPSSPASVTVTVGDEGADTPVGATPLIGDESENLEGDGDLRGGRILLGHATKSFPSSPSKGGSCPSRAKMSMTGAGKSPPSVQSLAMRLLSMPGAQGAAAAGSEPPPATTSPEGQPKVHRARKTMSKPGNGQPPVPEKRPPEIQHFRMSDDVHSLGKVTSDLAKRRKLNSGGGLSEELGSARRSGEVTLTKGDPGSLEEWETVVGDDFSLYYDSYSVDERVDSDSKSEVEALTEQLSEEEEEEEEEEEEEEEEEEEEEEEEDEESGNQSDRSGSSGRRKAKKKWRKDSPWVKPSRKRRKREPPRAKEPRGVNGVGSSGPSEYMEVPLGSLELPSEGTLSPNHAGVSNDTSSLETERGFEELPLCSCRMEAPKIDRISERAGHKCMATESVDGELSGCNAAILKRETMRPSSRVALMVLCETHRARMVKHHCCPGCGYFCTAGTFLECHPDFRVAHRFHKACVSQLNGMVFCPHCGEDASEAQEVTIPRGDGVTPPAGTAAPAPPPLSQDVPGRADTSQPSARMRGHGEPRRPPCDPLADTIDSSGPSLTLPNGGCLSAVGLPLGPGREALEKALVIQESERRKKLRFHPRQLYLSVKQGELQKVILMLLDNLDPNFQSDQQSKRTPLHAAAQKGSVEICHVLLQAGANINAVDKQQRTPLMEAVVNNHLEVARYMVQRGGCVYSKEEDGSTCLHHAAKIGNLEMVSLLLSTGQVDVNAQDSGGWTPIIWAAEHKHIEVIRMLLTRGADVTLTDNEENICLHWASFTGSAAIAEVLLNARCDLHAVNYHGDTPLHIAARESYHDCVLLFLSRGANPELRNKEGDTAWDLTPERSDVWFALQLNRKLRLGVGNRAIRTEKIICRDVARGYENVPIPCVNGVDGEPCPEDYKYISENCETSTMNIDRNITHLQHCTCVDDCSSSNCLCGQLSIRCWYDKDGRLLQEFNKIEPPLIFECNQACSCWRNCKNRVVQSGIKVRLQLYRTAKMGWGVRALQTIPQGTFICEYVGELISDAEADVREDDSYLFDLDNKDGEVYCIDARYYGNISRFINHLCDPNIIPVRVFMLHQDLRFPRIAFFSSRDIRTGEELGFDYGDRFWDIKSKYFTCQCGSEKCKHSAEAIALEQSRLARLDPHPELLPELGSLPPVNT
Outline: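 PC-3 cells (5,000/well) adhered overnight, then treated in triplicate with DMSO or compound over a concentration range for 72 h at 37 °C, 5% CO2. Cells fixed in 3% formaldehyde, blocked in 1% BSA and co-stained 4 h for H3K9me2 (1:500) and total H3 (1:1000). Fluorescent secondaries read by Odyssey: 800 nm H3K9me2, 700 nm total H3.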

[2] = target: T1, Histone-lysine N-methyltransferase EHMT2 (Homo sapiens); test: Inhibition of G9a in human MCF7 cells assessed as decrease in […] levels at 0.3 to 3 uM after 72 hrs by Western blot analysis; assay type: cell-based; details: dose 0.3-3 µM
[3] = target: T1, Histone-lysine N-methyltransferase EHMT2 (Homo sapiens); test: Inhibition of G9a in human MDA-MB-231 cells assessed as slight decrease in […] levels at 0.3 to 3 uM after 72 hrs by Western blot analysis; assay type: cell-based; details: dose 0.3-3 µM
MOLT-16 = test: Antiproliferative activity against human MOLT-16 cells at EC50 after 5 days by Cell-Titer-Glo assay; assay type: functional, cell-based; details: time 5.0 day
Outline: (§1)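 ATCC tumor lines were grown in their recommended media with 10% FBS and STR-authenticated. Cells were exposed to compound for the stated number of days. Viable cells were read by CellTiter-Glo endpoint. Inhibition was the ratio of treated to untreated wells, with cell-free wells set as 100% inhibition. The EC50 was taken from the dose response.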

[4] = target: T1, Histone-lysine N-methyltransferase EHMT2 (Homo sapiens); test: Inhibition of G9a in human HT-1080 cells assessed as decrease in […] levels after 2 days by AlphaLisa assay; assay type: cell-based; details: time 2.0 day
Outline: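 HT-1080 cells treated 2 days with compound over a concentration range. Viability read by CellTiter-Glo; H3K9me2 measured by AlphaLISA and normalized to viability. % inhibition calculated relative to untreated cells set as 0%.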

THP-1 = test: Antiproliferative against human THP-1 cells after 5 days by Cell-Titer Glo assay; assay type: functional, cell-based; details: THP-1, 120 h; outline: as §1
RPMI-8226 = test: Antiproliferative against human RPMI-8226 cells after 5 days by Cell-Titer Glo assay; assay type: functional, cell-based; details: RPMI-8226, 120 h; outline: as §1
Kasumi 1 = test: Antiproliferative against human Kasumi-1 cells after 5 days by Cell-Titer Glo assay; assay type: functional, cell-based; details: Kasumi 1, 120 h; outline: as §1
MV4-11 = test: Antiproliferative against human MV4-11 cells after 5 days by Cell-Titer Glo assay; assay type: functional, cell-based; details: MV4-11, 120 h; outline: as §1
K562 = test: Antiproliferative against human K562 cells after 5 days by Cell-Titer Glo assay; assay type: functional, cell-based; details: K562, 120 h; outline: as §1
CWR22R = test: Antiproliferative against human 22RV1 cells after 5 days by Cell-Titer Glo assay; assay type: functional, cell-based; details: 22Rv1, 120 h; outline: as §1
LNCaP = test: Antiproliferative against human LNCaP cells after 5 days by Cell-Titer Glo assay; assay type: functional, cell-based; details: 120 h; outline: as §1
SK-BR-3 = test: Antiproliferative against human SK-BR-3 cells after 5 days by Cell-Titer Glo assay; assay type: functional, cell-based; details: SK-BR-3, 120 h; outline: as §1
NCI-H1975 = test: Antiproliferative against human NCI-H1975 cells after 5 days by Cell-Titer Glo assay; assay type: functional, cell-based; details: NCI-H1975, 120 h; outline: as §1
NCI-H358 = test: Antiproliferative against human NCI-H358 cells after 5 days by Cell-Titer Glo assay; assay type: functional, cell-based; details: NCI-H358, 120 h; outline: as §1
NCI-H522 = test: Antiproliferative against human NCI-H522 cells after 5 days by Cell-Titer Glo assay; assay type: functional, cell-based; details: NCI-H522, 120 h; outline: as §1
NCI-H661 = test: Antiproliferative against human NCI-H661 cells after 5 days by Cell-Titer Glo assay; assay type: functional, cell-based; details: NCI-H661, 120 h; outline: as §1
PA-1 = test: Antiproliferative against human PA-1 cells after 7 days by Cell-Titer Glo assay; assay type: functional, cell-based; details: PA-1, 168 h; outline: as §1
G-401 = test: Antiproliferative against human G-401 cells after 7 days by Cell-Titer Glo assay; assay type: functional, cell-based; details: G-401, 168 h; outline: as §1
U2OS = test: Antiproliferative against human U2OS cells after 7 days by Cell-Titer Glo assay; assay type: functional, cell-based; details: 168 h; outline: as §1
[5] = Antiproliferative against human tsA201 cells after 7 days by Cell-Titer Glo assay; assay type: functional, cell-based; details: tsA201, 168 h; outline: as §1
[6] = target: T1, Histone-lysine N-methyltransferase EHMT2 (Homo sapiens); test: Inhibition of G9a in human PC-3 cells assessed as decrease in H3K9me2 levels after 72 hrs by Western blot analysis

| inhibition [1] | inhibition [2] | inhibition [3] | inhibition [4] | EC50 (THP-1) [µM] | EC50 (RPMI-8226) [µM] | EC50 (MV4-11) [µM] | EC50 (K562) [µM] | EC50 (LNCaP) [µM] | EC50 (SK-BR-3) [µM] | EC50 (NCI-H1975) [µM] | EC50 (NCI-H358) [µM] | EC50 (NCI-H522) [µM] | EC50 (NCI-H661) [µM] | EC50 (U2OS) [µM] | Structure (SMILES) | Activity (MOLT-16) | EC50 (Kasumi 1) [µM] | EC50 (CWR22R) [µM] | EC50 (PA-1) [µM] | EC50 (G-401) [µM] | other results |
| --- | --- | --- | --- | --- | --- | --- | --- | --- | --- | --- | --- | --- | --- | --- | --- | --- | --- | --- | --- | --- | --- |
| Active | Active | Active | Active | 4.9 | 5.1 | 1.7 | 5.3 | 0.3 | 0.6 | > 10 | 4.3 | 1.5 | 4.9 | 0.5 | COc1cc2c(NC3CCN(C(C)C)CC3)nc(C3CCCCC3)nc2cc1OCCCN1CCCC1 | Active | 1.1 | 0.2 | 0.2 | 0.4 | EC50 [5]: > 10 µM; inhibition [6]: Active |
| inactive | Active | Active | Active | > 10 | > 10 | > 10 | > 10 | > 10 | > 10 | > 10 | > 10 | > 10 | > 10 | > 10 | COc1cc2c(cc1OCCCN1CCCC1)N=C(N)C21CCC1 | inactive | > 10 | > 10 | > 10 | > 10 | EC50 [5]: > 10 µM; inhibition [6]: Dose-Dependent Effect |
